Measured values from publication PMC11378895 (Asian Journal of Pharmaceutical Sciences, 2024).
Where no end group is shown, it is not given here.

How the values were obtained:
[1] = target: T1, LRG1 (Homo sapiens, UniProt P02750); assay: LRG1 degradation in HK-2 cells; type: cell-based; details: various concentrations, Western blot (Fig. S9)
T1 sequence (P02750 36-347): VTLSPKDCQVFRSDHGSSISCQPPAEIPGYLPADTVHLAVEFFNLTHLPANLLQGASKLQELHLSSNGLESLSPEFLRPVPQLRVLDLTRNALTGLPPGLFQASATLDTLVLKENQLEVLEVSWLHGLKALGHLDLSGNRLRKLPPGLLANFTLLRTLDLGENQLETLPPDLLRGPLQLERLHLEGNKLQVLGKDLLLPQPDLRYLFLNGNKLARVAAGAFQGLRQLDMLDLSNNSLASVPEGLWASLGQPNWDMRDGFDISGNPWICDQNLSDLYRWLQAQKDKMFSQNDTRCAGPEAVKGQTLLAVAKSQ
Outline: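 HK-2 cells were seeded at 3 × 10^5 cells per well. After adherence, they were serum-starved 6 h, then treated with test compound at varying concentrations for 12 h. Harvested protein went to Western blot, with LRG1 normalised to GAPDH as internal control.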

[2] = system: HK-2 cells; assay: Cellular uptake by flow cytometry and confocal microscopy; type: cell-based, human; details: 10 µM, 1-h and 4-h incubation, flow cytometry, n = 3
Outline: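 HK-2 cells in DMEM with 10% FBS at 37 °C and 5% CO2, seeded at 3 × 10^5 cells per well. After adherence, they got medium with 10 µM Cy5-labelled test peptide or control peptide, some with TGF-β, for 1 h or 4 h. Flow cytometry quantified uptake (n = 3). For confocal imaging, the same treatment was followed by fixation and Hoechst 33342 nuclear stain.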

Compound | LRG1 degradation by the constituents (control degradation experiments) [1] | uptake by HK-2 cells compared with control peptide [2]
Nc1cccc2c1CN(C1CCC(=O)NC1=O)C2=O (centres unmarked) [lenalidomide, Lenalidomide] | none of these treatments led to LRG1 degradation | 
ET-Cy5: ET peptide labeled with cyanine dye Cy5 (ESYSAKHRIMLT; also: Cy5 label, position not given here) |  | markedly enhanced than MP-Cy5
